Published values gathered from unrelated publications.
Compare with care: the assays were run in different laboratories.
AVPR2: Vasopressin V2 receptor (AVPR2, Homo sapiens, UniProt P30518)
APC: Adenomatous polyposis coli protein (APC, Homo sapiens, UniProt P25054)
HTR1E: 5-hydroxytryptamine receptor 1E (HTR1E, Homo sapiens, UniProt P28566)
Palmitoyl-protein thioesterase 1: Palmitoyl-protein thioesterase 1 (Homo sapiens, UniProt P50897)

SMILES | target | test | quantity | value
CCCCCCCC/C=C\CCCCCCCC(=O)O | Myoglobin (MB, Homo sapiens, UniProt P02144) | binding, absorbance | Kd | 240 nM
CC1=NN(/C(=N/c2nnc(C)s2)Nc2ccc(C)c(C)c2)C(c2ccc(F)cc2)S1 (stereo not drawn) | AVPR2 | cAMP, positive allosteric modulator | EC50 | > 50 µM
CN1CCN(Cc2ccc(CNc3cccc4c3CN(C)N(C3CCC(=O)NC3=O)C4=O)cc2)CC1 (stereo not drawn) | Cereblon/Casein kinase I alpha (CSNK1A1/CRBN, Homo sapiens, UniProt P48729+Q96SW2) | protein level, degrader, luciferase | DC50 | 92 nM
CC(C)=CCNc1ncnc2c1ncn2[C@@H]1O[C@H](CO)[C@@H](O)[C@H]1O | Adenosine receptor A3 (ADORA3, Homo sapiens, UniProt P0DMS8, I253Q) | G protein activation, agonist | EC50 | 0.08 µM
CC(C)C[C@H](NC(=O)[C@H](Cc1ccc2ccccc2c1)NC(=O)[C@H](CCC(=O)O)NC(=O)c1ccncn1)C(=O)NC1CC1c1ccccc1 (stereo partly drawn) | APC | binding, SPR | Kd | 2300 nM
CN1CCC(=C2c3ccccc3C=Cc3ccccc32)CC1 | HTR1E | G protein activation, agonist, BRET | EC50 | 2.04 µM
CC1=NN(/C(=N\c2ccc(C)cc2)Nc2nnc(C)s2)C(c2ccc(C)cc2)S1 (stereo not drawn) | AVPR2 | cAMP, positive allosteric modulator | EC50 | 24.2 µM
CN(C)c1ncnc2c1ncn2[C@@H]1O[C@H](CO)[C@@H](O)[C@H]1O | Adenosine receptor A3 (ADORA3, Homo sapiens, UniProt P0DMS8, L264A) | G protein activation, agonist | EC50 | 4 µM
C=CCN1C[C@H](C(=O)N(CCCN(C)C)C(=O)NCC)C[C@@H]2c3cccc4[nH]cc(c34)C[C@H]21 | HTR1E | G protein activation, agonist, BRET | EC50 | 1.72 µM
CC1=NN(/C(=N\c2ccc(C(F)(F)F)cc2)Nc2nnc(C)s2)C(c2ccc(C)cc2)S1 (stereo not drawn) | AVPR2 | cAMP, positive allosteric modulator | EC50 | 16.6 µM
CN(C)CCCN1c2ccccc2Sc2ccc(Cl)cc21 | HTR1E | G protein activation, agonist, BRET | EC50 | 2.08 µM
Cc1ccc(N/C(=N\c2nnc(C(C)(C)C)s2)N2N=C(C(C)(C)C)SC2c2cc(F)c(F)c(F)c2)cc1C (stereo not drawn) | AVPR2 | cAMP, positive allosteric modulator | EC50 | > 50 µM
CC(C)C[C@H](NC(=O)[C@H](Cc1ccc2ccccc2c1)NC(=O)[C@H](CCC(=O)O)NC(=O)c1ccnc(F)c1)C(=O)NC1CC1c1ccccc1 (stereo partly drawn) | APC | ligand displacement, FP | IC50 | 42.7 µM
CC1=NN(/C(=N/c2nnc(C)s2)Nc2ccc(C)c(C)c2)C(c2cccnc2)S1 (stereo not drawn) | AVPR2 | cAMP, positive allosteric modulator | EC50 | > 50 µM
[H]/N=C(\N/C(=N/[H])Nc1ccc(Cl)cc1)NC(C)C | Palmitoyl-protein thioesterase 1 | binding, MST | Kd | 808 nM
CSc1ncc(Br)c(C(=O)N[C@@H](CCC(=O)O)C(=O)N[C@@H](Cc2ccc3ccccc3c2)C(=O)N[C@@H](CC(C)C)C(=O)NC2CC2c2ccccc2)n1 (stereo partly drawn) | APC | binding, SPR | Kd | 580 nM
NC(=O)N[C@@H](CCC(=O)O)C(=O)O | Palmitoyl-protein thioesterase 1 | binding, MST | Kd | 1270 nM

SMILES | target | test | quantity | value
CN1CCc2cc(Cl)c(O)cc2[C@@H](c2ccccc2)C1 | HTR1E | G protein activation, agonist, BRET | EC50 | 3.9 µM
CSc1cccc(C(=O)N[C@@H](CCC(=O)O)C(=O)N[C@@H](Cc2ccc3ccccc3c2)C(=O)N[C@@H](CC(C)C)C(=O)NC2CC2c2ccccc2)c1 (stereo partly drawn) | APC | ligand displacement, FP | IC50 | 52.5 µM
CN1CCN2c3ccccc3Cc3ccccc3C2C1 (stereo not drawn) | HTR1E | G protein activation, agonist, BRET | EC50 | 0.123 µM
OC(c1cc(C(F)(F)F)nc2c(C(F)(F)F)cccc12)C1CCCCN1 (stereo not drawn) | Palmitoyl-protein thioesterase 1 | binding, MST | Kd | 226 nM
CC1=NN(/C(=N/c2nnc(C)s2)Nc2ccc(C)c(C)c2)C(c2cccc(-c3ccccc3)c2)S1 (stereo not drawn) | AVPR2 | cAMP, positive allosteric modulator | EC50 | > 50 µM
CCN1CCC[C@H]1CNC(=O)c1c(O)c(Cl)cc(Cl)c1OC | HTR1E | G protein activation, agonist, BRET | EC50 | 0.49 µM
N=C(N)NCCC[C@H](NC(=O)[C@@H](NC(=O)[C@H](Cc1cscn1)NC(=O)CCc1ccccc1)C1CCCCC1)C(=O)c1nc2ccccc2s1 | Transmembrane protease serine 6 (Homo sapiens, UniProt Q8IU80) | cell-free assay | Ki | ~5 nM
CN1CCC(=C2c3ccccc3Sc3ccccc32)CC1 | HTR1E | G protein activation, agonist, BRET | EC50 | 0.33 µM
CC(C)C[C@H](NC(=O)[C@H](CC1CC1)NC(=O)[C@H](CCC(=O)O)NC(=O)c1ccncn1)C(=O)NC1CC1c1ccccc1 (stereo partly drawn) | APC | binding, SPR | Kd | 32000 nM
CC1=NN(/C(=N/c2nnc(C)s2)Nc2ccc(C)c(C)c2)C(c2ccsc2)S1 (stereo not drawn) | AVPR2 | cAMP, positive allosteric modulator | EC50 | > 50 µM
C#Cc1cccc(C(=O)N[C@@H](CCC(=O)O)C(=O)N[C@@H](Cc2ccc3ccccc3c2)C(=O)N[C@@H](CC(C)C)C(=O)NC2CC2c2ccccc2)c1 (stereo partly drawn) | APC | ligand displacement, FP | IC50 | 24 µM
CC1=NN(/C(=N\c2ccc(Br)cc2)Nc2nnc(C)s2)C(c2ccc(C)cc2)S1 (stereo not drawn) | AVPR2 | cAMP, positive allosteric modulator | EC50 | 17.6 µM
CSc1nccc(C(=O)N[C@@H](CCC(=O)O)C(=O)N[C@@H](Cc2ccc3ccccc3c2)C(=O)N[C@@H](CC(C)C)C(=O)N[C@@H]2C[C@H]2c2ccccc2)n1 | APC | binding, SPR | Kd | 380 nM
CO[C@H]1C[C@@H]2CC[C@@H](C)[C@@](O)(O2)C(=O)C(=O)N2CCCC[C@H]2C(=O)O[C@H]([C@H](C)C[C@@H]2CC[C@@H](OC(=O)C(C)(CO)CO)[C@H](OC)C2)CC(=O)[C@H](C)/C=C(\C)[C@@H](O)[C@@H](OC)C(=O)[C@H](C)C[C@H](C)/C=C/C=C/C=C/1C | Ferroptosis suppressor protein 1 (AIFM2, Homo sapiens, UniProt Q9BRQ8) | binding, ITC | Kd | ~5280 nM
CCc1cccc(C(=O)N[C@@H](CCC(=O)O)C(=O)N[C@@H](Cc2ccc3ccccc3c2)C(=O)N[C@@H](CC(C)C)C(=O)NC2CC2c2ccccc2)c1 (stereo partly drawn) | APC | ligand displacement, FP | IC50 | 25.1 µM
N#C[C@@]12C[C@@H]1[C@@H](n1cnc3c(N[C@@H](C4CCC4)C4CC4)nc(I)nc31)[C@H](O)[C@@H]2O | Adenosine receptor A3 (ADORA3, Homo sapiens, UniProt P0DMS8) | ligand displacement, radioligand | Ki | > 1000 nM
